Laboratory results taken from ChEMBL document CHEMBL4304791, “DABMA: A Derivative of ABMA with Improved Broad-Spectrum Inhibitory Activity of Toxins and Viruses” (ACS Med Chem Lett, 2019).
Calls of active or inactive are those of the source. The calls are words filed in the database; no cut-off is given here.

Assays:
L929 = assay: Cytoprotective activity in Pseudomonas aeruginosa exotoxin-induced toxicity in mouse L929 cells assessed as protection of protein synthesis after 18 hrs followed by replacement of [14c]-Leucine containing medium and measured after 4 hrs by liquid scintillation analysis by liquid scintillation analysis; assay type: functional, cell-based
Outline: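 L929 cells were intoxicated with increasing doses of Pseudomonas exotoxin A for 18 h with compound (30 μM) or DMSO present. Protein synthesis was measured; duplicate wells, mean ± SD, one representative experiment (n = 3).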

A549 [1] = assay: Selectivity index, ratio of CC50 for cytotoxicity against human A549 cells to EC50 for cytoprotective activity in diphtheria-induced cytotoxicity in human A549 cells
A549 [2] = assay: Induction of lysosomal activation in human A549 cells at 30 uM incubated for 2 hrs by LysoTracker Red staining based confocal microscopic analysis; assay type: functional, cell-based
Outline: (§1)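 A549 cells were pretreated 2 h with compound (30 or 60 μM) or DMSO, then stained with LysoTracker Deep Red (50 nM, 30 min) plus Hoechst. Intensity was read from 3 × 3 fields per well (10,000 cells/well) by imaging reader; mean ± SEM, n = 4; confocal images.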

Vero = assay: Inhibition of TcdB-induced cytotoxicity against African green monkey Vero cells assessed as reduction in toxin-induced cell rounding at 30 uM in presence of TcdB after 4 hrs by inverted microscopic analysis; assay type: functional, cell-based; settings: Chlorocebus sabaeus
Outline: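 Vero cells were given compound (30 μM) or DMSO, then increasing doses of TcdB for 4 h or TcsL for 16 h. Cell rounding was imaged by inverted microscope. Rounded cells were counted and normalised to total Hoechst-counterstained cells (>100 cells per treatment).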

Lyssavirus rabies = assay: Antiviral activity against RABV infected in BSR cells preincubated for 4 hrs followed by viral infection and further incubated with compounds for 24 hrs by immunostaining-based assay; assay type: functional, organism-based
Outline: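 BSR cells were pretreated 4 h with compound, then infected with RABV (MOI = 14) for 1 h. Cells were washed and kept with compound for 24 h, then fixed and immunostained for the RABV ribonucleocapsid (RNP). Nuclei and RNP images from 15 fields per well (>10,000 cells) were used to calculate percent inhibition.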

[3] = Cytotoxicity against human A549 cells assessed as reduction in cell viability incubated for 24 hrs by Alamar blue assay; assay type: cell-based
Outline: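 A549 cytotoxicity by Alamar Blue viability assay; duplicate wells, mean ± SD, one representative experiment (n = 3).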

A549 [4] = assay: Cytoprotection activity against diphtheria toxin-induced cytotoxicity against human A549 cells assessed as effect on protein synthesis incubated for 20 hrs followed by replacement of [14c]-Leucine containing medium and measured after 4 hrs by liquid scintillation analysis; assay type: functional, cell-based
Outline: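 A549 cells were incubated with compound and then challenged with increasing DT concentrations. DT cytotoxicity was read as protein synthesis inhibition. Data are mean of duplicate wells ± SD from one representative experiment (n = 3).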

A549 [5] = assay: Inhibition of diphtheria induced toxicity in human A549 cells assessed as protection fold at 30 uM incubated for 20 hrs followed by replacement of [14c]-Leucine containing medium and measured after 4 hrs by liquid scintillation analysis relative to ABMA; assay type: functional
Outline: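 Single-concentration screen: 30 μM compound on A549 cells with increasing DT concentrations, read as protein synthesis inhibition. Protection fold was calculated with ABMA as the positive control.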

A549 [6] = assay: Induction of lysosomal activation in human A549 cells incubated for 2 hrs by LysoTracker Red staining based confocal microscopic analysis; assay type: functional, cell-based; outline: as §1
A549 [7] = assay: Inhibition of diphtheria induced toxicity in human A549 cells assessed as protection factor at 0.15 nM incubated for 20 hrs followed by replacement of [14c]-Leucine containing medium and measured after 4 hrs by liquid scintillation analysis relative to untreated control; assay type: functional
Outline: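 A549 cells were incubated with Baf A1 (0.15 nM), DABMA (15 μM), both, or DMSO vehicle before DT was added, with the compounds kept present throughout. Toxin protection was read as protein synthesis and expressed as protection factor.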

A549 [8] = assay: Increase in cholesterol accumulation in human A549 cells at 60 uM incubated for 18 hrs by choelesterol-avid filipin-3 staining based confocal microscopic analysis; assay type: functional, cell-based
Outline: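 A549 cells were treated 18 h with compound or DMSO, fixed, and stained with Filipin III for cholesterol. Confocal imaging; fluorescence quantified in >30 cells (mean ± SEM), unpaired t test versus DMSO.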

A549 [9] = assay: Induction of lysosomal activation in human A549 cells at 60 uM incubated for 2 hrs by LysoTracker Red staining based confocal microscopic analysis; assay type: functional, cell-based; outline: as §1

COc1ccc(Br)cc1CNC12CC3CC(CC(C3)C1)C2
Activity (L929): Active
Ratio CC50/EC50 (A549 [1]): 4.4
Activity (A549 [2]): Active
inhibition (Vero): Active
inhibition (Lyssavirus rabies): Active
CC50 at 24 h [3]: 277 µM
EC50 (A549 [4]): 62.9 µM

COc1ccc(Br)cc1/C=N/C12CC3CC(CC(C3)C1)C2
fold change (FC) (A549 [5]): 0.05
Activity (A549 [6]): inactive

COc1ccc(I)cc1CNC12CC3CC(C)(CC(C)(C3)C1)C2
Ratio CC50/EC50 (A549 [1]): 3.6
CC50 at 24 h [3]: 90.8 µM
fold change (FC) (A549 [5]): 35.1
EC50 (A549 [4]): 25.1 µM

CCCCCCCCCNCc1cc(Br)ccc1OC
fold change (FC) (A549 [5]): 0.26

CO/C1=C\C(C)=C\[C@@H](C)[C@@H](O)[C@@H](C)C/C(C)=C/C=C/[C@H](OC)[C@@H]([C@@H](C)[C@@H](O)[C@H](C)[C@@]2(O)C[C@@H](O)[C@H](C)[C@@H](C(C)C)O2)OC1=O [BAFILOMYCIN A1]
fold change (FC) (A549 [7]): 5.2
EC50 (A549 [4]): 0.0006 µM

Cn1c(CNC23CC4CC(CC(C4)C2)C3)cc2ccccc21
fold change (FC) (A549 [5]): 0.21

COc1ccc(Br)cc1CNCCCc1ccccc1
fold change (FC) (A549 [5]): 0.52

NC(=O)c1ncn([C@@H]2O[C@H](CO)[C@@H](O)[C@H]2O)n1
inhibition (Lyssavirus rabies): Active

COc1ccc(Br)cc1CN(C)C12CC3CC(CC(C3)C1)C2
fold change (FC) (A549 [5]): 0.52

COc1ccc(Br)cc1CNC1CCCCC1
fold change (FC) (A549 [5]): 0

COc1ccc(Br)cc1CNC(C)(C)C
fold change (FC) (A549 [5]): 0

Ic1ccc(CNC23CC4CC(CC(C4)C2)C3)cc1
fold change (FC) (A549 [5]): 6.6

COc1ccc(Br)cc1CN(C(C)=O)C12CC3CC(CC(C3)C1)C2
fold change (FC) (A549 [5]): 0.3
Activity (A549 [6]): inactive

Brc1ccc(CNC23CC4CC(CC(C4)C2)C3)cc1
fold change (FC) (A549 [5]): 2.3

CC(N)C12CC3CC(CC(C3)C1)C2.Cl (stereo not given) [RIMANTADINE HYDROCHLORIDE]
fold change (FC) (A549 [5]): 0.35

COc1ccc(Br)cc1CNc1cccc2ccccc12
fold change (FC) (A549 [5]): 0.19

COc1ccc(Br)cc1CN[C@H]1C[C@@H]2CC[C@@]1(C)C2(C)C
fold change (FC) (A549 [5]): 0.4

COc1ccc(Br)cc1CNCc1ccccc1
fold change (FC) (A549 [5]): 0

Cn1c(CNC2C3CC4CC(C3)CC2C4)cc2ccccc21 (stereo not given)
fold change (FC) (A549 [5]): 0.21

NC12CC3CC(CC(C3)C1)C2 [AMANTADINE]
fold change (FC) (A549 [5]): 0.3

COc1cc(I)ccc1CNC12CC3CC(CC(C3)C1)C2
fold change (FC) (A549 [5]): 3.6

CC12CC3CC(C)(C1)CC(NCc1ccc(I)cc1)(C3)C2
Ratio CC50/EC50 (A549 [1]): 3.6
CC50 at 24 h [3]: 137 µM
fold change (FC) (A549 [5]): 12.5
EC50 (A549 [4]): 38.3 µM

COc1ccc(Br)cc1CNc1ccccc1
fold change (FC) (A549 [5]): 0.19

O=[N+]([O-])c1cccc(CNC23CC4CC(CC(C4)C2)C3)c1
fold change (FC) (A549 [5]): 5.7

CC12CC3CC(C)(C1)CC(N)(C3)C2 [MEMANTINE]
fold change (FC) (A549 [5]): 0

COc1ccc(Br)cc1C(=O)NC12CC3CC(CC(C3)C1)C2
Activity (A549 [8]): inactive
fold change (FC) (A549 [5]): 0
Activity (A549 [9]): inactive

COc1ccc(Br)cc1CNC1CC(C)CCC1C(C)C (stereo not given)
fold change (FC) (A549 [5]): 2.2

COc1ccc(Br)cc1CN(C(=O)c1ccccc1)C12CC3CC(CC(C3)C1)C2
fold change (FC) (A549 [5]): 0.25
